Measured values from ChEMBL document CHEMBL5331142, “Novel 1,4-Dihydropyridines as Specific Binders and Activators of SIRT3 Impair Cell Viability and Clonogenicity and Downregulate Hypoxia-Induced Targets in Cancer Cells” (J Med Chem, 2023).
The source made the active and inactive calls. The calls are words filed in the database; no cut-off is given here.

Tests used:
CAL-62 [1] = experiment: Downregulation of EPAS-1 expression in human CAL-62 cells at 50 uM incubated for 48 hrs under hypoxia condition by Western blot analysis; type: functional, cell-based
Outline: (§1)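 CAL-62 or MDA-MB-231 cells made hypoxic with 200 μM CoCl2 for 24 h, then treated with 50 μM compound for 48 h with CoCl2 retained. Lysates (15 or 50 μg protein) immunoblotted for HIF-1α, EPAS-1 or CA-IX with ACTB, ECL detection. 3-TYP (1 μM) as control.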

[2] = target: T1, NAD-dependent protein deacetylase sirtuin-3, mitochondrial (Homo sapiens) (UniProt Q9NTG7); experiment: Activation of N-terminal his-tagged human SIRT3 (114 to 380 residues) deacylation activity expressed in Escherichia coli at 100 uM using ACS2-acK642 as substrate in presence of NAD+ by NADH oxidation-coupled enzymatic assay; details: filed as activator
T1 sequence (whole entry): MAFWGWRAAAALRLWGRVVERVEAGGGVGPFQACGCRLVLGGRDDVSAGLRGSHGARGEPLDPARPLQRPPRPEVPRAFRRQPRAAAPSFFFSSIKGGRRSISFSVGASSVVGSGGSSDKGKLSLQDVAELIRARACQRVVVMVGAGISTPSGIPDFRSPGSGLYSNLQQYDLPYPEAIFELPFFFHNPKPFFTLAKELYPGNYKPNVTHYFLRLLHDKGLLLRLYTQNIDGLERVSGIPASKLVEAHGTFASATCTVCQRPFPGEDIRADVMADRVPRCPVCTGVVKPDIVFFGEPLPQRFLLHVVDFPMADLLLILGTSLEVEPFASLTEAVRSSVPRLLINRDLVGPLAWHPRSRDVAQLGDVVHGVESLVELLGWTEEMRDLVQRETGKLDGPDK
Outline: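 Coupled PncA/GDH deacylation assay following NADPH oxidation to NADP+. 1.5 μM SIRT3 (E. coli-expressed, tag removed) with 50 μM ACS2-acK642 peptide and 100 μM NAD+, compound at 100 μM, 5% final DMSO.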

[3] = target: T2, NAD-dependent protein deacetylase sirtuin-2 (Homo sapiens) (UniProt Q8IXJ6); experiment: Activation of N-terminal his-tagged human SIRT2 (43 to 356 residues) expressed in Escherichia coli at 10 uM using p53-acK381 as substrate in presence of NAD+ by NADH oxidation-coupled enzymatic assay
T2 sequence (whole entry): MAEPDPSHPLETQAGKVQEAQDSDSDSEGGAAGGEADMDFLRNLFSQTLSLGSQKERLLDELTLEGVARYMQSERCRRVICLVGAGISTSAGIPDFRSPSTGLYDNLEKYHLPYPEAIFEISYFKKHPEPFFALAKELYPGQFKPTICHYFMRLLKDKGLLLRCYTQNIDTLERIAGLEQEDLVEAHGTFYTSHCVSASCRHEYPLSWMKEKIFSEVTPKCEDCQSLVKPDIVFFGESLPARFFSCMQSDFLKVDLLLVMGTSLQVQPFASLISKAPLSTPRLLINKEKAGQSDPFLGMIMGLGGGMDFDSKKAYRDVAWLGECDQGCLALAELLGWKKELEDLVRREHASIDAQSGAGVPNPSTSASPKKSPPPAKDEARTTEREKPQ

MDA-MB-231 [4] = experiment: Downregulation of COLLAGEN gene expression in human MDA-MB-231 cells at 50 uM incubated for 48 hrs under hypoxia condition by qRT-PCR analysis; type: functional, cell-based
Outline: (§2)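 MDA-MB-231 cells pretreated with 200 μM CoCl2 to induce hypoxia, then exposed to 50 μM compound for 48 h with CoCl2 maintained. qRT-PCR by the 2(−ΔCt) method vs DMSO control, mean ± SEM. Four independent experiments.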

MDA-MB-231 [5] = experiment: Downregulation of SNAIL gene expression in human MDA-MB-231 cells at 50 uM incubated for 48 hrs by qRT-PCR analysis; type: functional, cell-based
Outline: (§3)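 MDA-MB-231 cells treated with 50 μM compound for 48 h under normoxia, DMSO vehicle control. qRT-PCR quantified by the 2(−ΔCt) method as fold of control, mean ± SEM. Three independent experiments.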

MDA-MB-231 [6] = experiment: Downregulation of EPAS-1 expression in human MDA-MB-231 cells at 50 uM incubated for 48 hrs under hypoxia condition by Western blot analysis; type: functional, cell-based; outline: as §1
MDA-MB-231 [7] = experiment: Downregulation of COL1A2 gene expression in human MDA-MB-231 cells at 50 uM incubated for 48 hrs by qRT-PCR analysis; type: functional, cell-based; outline: as §3
[8] = target: NAD-dependent protein deacylase sirtuin-5, mitochondrial (Homo sapiens) (UniProt Q9NXA8); experiment: Activation of N-terminal his-tagged human SIRT5 (34 to 302 residues) expressed in Escherichia coli at 10 uM using p53-acK381 as substrate in presence of NAD+ by NADH oxidation-coupled enzymatic assay
[9] = target: T1, NAD-dependent protein deacetylase sirtuin-3, mitochondrial (Homo sapiens); experiment: Activation of N-terminal his-tagged human SIRT3 (114 to 380 residues) deacylation activity expressed in Escherichia coli at 10 uM using ACS2-acK642 as substrate in presence of NAD+ by NADH oxidation-coupled enzymatic assay; details: filed as activator
Outline: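 Coupled PncA/GDH deacylation assay following NADPH oxidation to NADP+. 1.5 μM sirtuin, 50 μM substrate peptide, 100 μM NAD+, compound at 10 μM, 5% final DMSO. Isoform-specific physiological substrates: p53-acK381 (SIRT1), […] (SIRT2), ACS2-acK642 (SIRT3), CPS1-succK537 (SIRT5). Sirtuins expressed in E. coli, Ni-NTA purified, tag cleaved, then size-exclusion chromatography.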

MDA-MB-231 [10] = experiment: Downregulation of MMP2 gene expression in human MDA-MB-231 cells at 50 uM incubated for 48 hrs under hypoxia condition by qRT-PCR analysis; type: functional, cell-based; outline: as §2
CAL-62 [11] = experiment: Anticancer activity against human CAL-62 cells assessed as reduction in cell viability at 50 uM incubated for 24 to 48 hrs under hypoxia condition by trypan blue exclusion assay; type: functional, cell-based; details: time 24-48 hrs, TDE = time-dependent effect
Outline: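 CAL-62 cells in RPMI 1640 with 10% FBS, treated with 50 μM compound (DMSO) for 24 and 48 h. Hypoxia induced with 200 μM CoCl2, kept in the medium during treatment. Viable cells counted by 0.4% trypan blue staining on a hemocytometer.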

MDA-MB-231 [12] = experiment: Downregulation of ZEB1 gene expression in human MDA-MB-231 cells at 50 uM incubated for 48 hrs under hypoxia condition by qRT-PCR analysis; type: functional, cell-based; outline: as §2
[13] = target: T1, NAD-dependent protein deacetylase sirtuin-3, mitochondrial (Homo sapiens); experiment: Activation of human SIRT3 overexpressing in human MDA-MB-231 cells assessed as increase in GDH activity at 50 uM incubated for 4 hrs by absorbance assay; type: cell-based; details: filed as activator
Outline: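 MDA-MB-231 cells exposed 4 h to 50 μM compound. 10^6 cells lysed in GDH assay buffer for 10 min on ice. Supernatant mixed with developer and glutamate, incubated 3 min at 37 °C, absorbance read at 450 nm with buffer blank subtracted. SIRT3-overexpressing MDA-MB-231 cells served as reference.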

Chain of NAD-dependent protein deacylase sirtuin-5, mitochondrial (Homo sapiens) (Q9NXA8 37-310 limits assumed): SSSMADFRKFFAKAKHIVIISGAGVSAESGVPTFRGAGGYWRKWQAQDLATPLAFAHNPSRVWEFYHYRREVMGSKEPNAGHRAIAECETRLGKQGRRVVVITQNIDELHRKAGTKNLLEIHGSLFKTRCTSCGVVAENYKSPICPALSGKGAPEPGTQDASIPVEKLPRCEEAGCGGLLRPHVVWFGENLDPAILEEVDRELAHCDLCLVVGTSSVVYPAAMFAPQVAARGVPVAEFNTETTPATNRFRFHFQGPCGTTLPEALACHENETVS

Structure (SMILES) | Activity (CAL-62 [1]) | Activity [2] | Activity [3] | Activity (MDA-MB-231 [4]) | Activity (MDA-MB-231 [5]) | Activity (MDA-MB-231 [6]) | Activity (MDA-MB-231 [7]) | Activity [8] | Activity [9] | Activity (MDA-MB-231 [10]) | Activity (CAL-62 [11]) | Activity (MDA-MB-231 [12]) | Activity [13]
CCOC(=O)C1=CN(C(=O)c2cc(OC)cc(OC)c2)C=C(C(=O)OCC)C1c1ccccc1 | Active | 178% | inactive | Active | Active | Active | Active | inactive | 149% | Active | Tde | Active | Active
CCOC(=O)C1=CN(C(=O)c2ccc(OC)c(OC)c2)C=C(C(=O)OCC)C1c1ccccc1 | Active | 387% | inactive | Active | Active | Active | Active | inactive | 158% | Active | Tde | Active | Active
